Results published in ChEMBL document CHEMBL1132222, “Lamellarin alpha 20-sulfate, an inhibitor of HIV-1 integrase active against HIV-1 virus in cell culture” (J Med Chem, 1999).
Values joined by “and” are separate entries in the source; they are usually repeats but may differ in a detail not shown here. Equal values may be shown once. Active and inactive are the calls of the source. The rule behind the calls is not given here.

How the values were obtained:
[1] = The compound was tested for toxicity using MTT cytotoxicity assay in Hela cell culture, activity expressed as LD50 value.; type: cell-based; conditions: human, HeLa cells; read-out: LD50 (the source's name)
In short: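 HeLa cells in culture exposed to a range of compound concentrations; viability read out with MTT dye; LD50 derived from the concentration series.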

[2] = target: Human immunodeficiency virus type 1 integrase (Human immunodeficiency virus 1, UniProt Q7ZJM1); assay: Inhibitory activity against integrase as yield of terminal cleavage products
Sequence of Human immunodeficiency virus type 1 integrase (Q7ZJM1 whole entry): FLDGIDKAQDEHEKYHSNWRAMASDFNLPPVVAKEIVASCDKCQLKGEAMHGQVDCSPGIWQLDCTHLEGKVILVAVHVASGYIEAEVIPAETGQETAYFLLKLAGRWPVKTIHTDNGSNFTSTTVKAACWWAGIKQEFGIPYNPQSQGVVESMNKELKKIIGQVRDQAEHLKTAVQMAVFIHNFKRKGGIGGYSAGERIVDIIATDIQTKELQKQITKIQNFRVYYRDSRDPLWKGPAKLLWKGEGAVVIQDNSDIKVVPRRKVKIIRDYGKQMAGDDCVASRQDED
In short: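 Purified HIV-1 integrase incubated with an end-labeled substrate oligonucleotide across a compound titration. Products separated by electrophoresis and visualized by autoradiography; terminal cleavage product quantitated relative to positive control without inhibitor.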

[3] = test system: Molluscum contagiosum virus; assay: The relaxation activity of MCV topoisomerase was assayed at 170 electrophoresis; No Inhibition; type: functional, organism-based
In short: (§1)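 Type 1B topoisomerase of molluscum contagiosum virus; relaxation of supercoiled plasmid DNA monitored by mobility shift on agarose gel electrophoresis.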

[4] = test system: Molluscum contagiosum virus; assay: The relaxation activity of MCV topoisomerase was assayed at 500 electrophoresis; No Inhibition; type: functional, organism-based; in short: as §1
[5] = test system: Molluscum contagiosum virus; assay: The relaxation activity of MCV topoisomerase was assayed at 100 electrophoresis; No Inhibition; type: functional, organism-based
In short: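 Counterscreen against the type 1B topoisomerase of molluscum contagiosum virus (MCV). Relaxation of supercoiled plasmid DNA was followed by the change in its mobility on agarose gel electrophoresis, with compound present.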

[6] = test system: Human immunodeficiency virus 1; assay: The compound was tested in vitro for inhibition of PIC (preintegrated complexes) from HIV-1 infected cells; type: functional
In short: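 Preintegration complexes isolated from HIV-1-infected cells used as integration source; mixed with naked DNA target and incubated 37 °C for 1 h in presence of compound.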

COc1ccc(-c2c3c4cc(OC)c(O)cc4oc(=O)c3n3ccc4c(OC)c(OC)c(OC)cc4c23)cc1O
CC50 [1]: 28 µM
IC50 [2]: 19 µM and 14 µM
inhibition [3]: inactive

COc1ccc(-c2c3n(c4c(=O)oc5cc(OS(=O)(=O)O)c(OC)cc5c24)C(O)Cc2c-3cc(OC)c(OC)c2OC)cc1O (centres undefined)
CC50 [1]: 130 µM
IC50 [2]: 73 µM and 51 µM
inhibition [4]: inactive

COc1ccc(-c2c3n(c4c(=O)oc5cc(OS(=O)(=O)O)c(OC)cc5c24)CCc2cc(OC)c(OC)cc2-3)cc1O
CC50 [1]: 145 µM
IC50 [2]: 34 µM and 25 µM
inhibition [4]: inactive

COc1ccc(-c2c3n(c4c(=O)oc5cc(O)c(OC)cc5c24)CCc2c-3cc(OC)c(OC)c2OC)cc1O
CC50 [1]: 27 µM
inhibition [5]: inactive
IC50 [2]: 27 µM and 24 µM

COc1ccc(-c2c3c4cc(OC)c(O)cc4oc(=O)c3n3ccc4cc(O)c(OC)cc4c23)cc1O
CC50 [1]: 5 µM
inhibition [5]: inactive
IC50 [2]: 18 µM and 19 µM

COc1ccc(-c2c3c4cc(OC)c(OS(=O)(=O)O)cc4oc(=O)c3n3ccc4cc(OC)c(OC)cc4c23)cc1O
CC50 [1]: 274 µM
IC50 [2]: 16 µM and 22 µM
IC50 [6]: 88 µM
inhibition [3]: inactive
